Data published in ChEMBL document CHEMBL1150382, “Benzanilides with spasmolytic activity: chemistry, pharmacology, and SAR” (Bioorg Med Chem, 2008).

What was measured:
[1] = Toxicity in guinea pig heart muscle; type: tissue-based, Cavia porcellus, Muscle tissue
How it was run: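 Guinea pig heart muscle in oxygenated Krebs–Henseleit at 35 °C. Isometric contraction force was measured in electrically stimulated papillary muscles (Purkinje fibres removed, diameter <0.87 mm). Chronotropic effect was measured as spontaneous activity of isolated right atria. Compounds were added cumulatively. Paired Student's t-test.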

[2] = Toxicity in guinea pig vascular smooth muscle; type: tissue-based, Cavia porcellus, Muscle tissue
How it was run: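 Guinea pig aortic rings in oxygenated Krebs–Henseleit at 35 °C, contracted with 90 mM KCl. Compound was added cumulatively up to 100 µM, and relaxation of isometric contraction force was recorded.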

[3] = Relaxation of KCl-induced contraction in guinea pig terminal ilea assessed as reduction of contraction force at 100 uM; type: functional, Cavia porcellus; design: scale not given: the % may be the effect or the level left
How it was run: (§1)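 Precontracted with 60 mM KCl at a resting tension of 4.9 mN. After a 45 min control period, compound (1–100 µM) was added cumulatively to steady state. Isometric force was recorded as % decrease; IC₅₀ from 4–6 experiments, mean ± SEM.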

[4] = Spasmolytic activity in guinea pig terminal ilea; type: functional, Cavia porcellus; how it was run: as §1
[5] = Spasmolytic activity in guinea pig terminal ilea relative to resveratrol; type: functional, Cavia porcellus
How it was run: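 Ileal IC₅₀ was measured as for the KCl-precontracted (60 mM) guinea pig terminal ileum with cumulative dosing up to 100 µM. It is expressed as a potency index relative to resveratrol.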

[6] = Relaxation of KCl-induced contraction in guinea pig terminal ilea assessed as reduction of contraction force at 30 uM; type: functional, Cavia porcellus; design: scale not given: the % may be the effect or the level left; how it was run: as §1

Row | Structure (SMILES) | Activity [1] | Activity [2] | Activity [3] | IC50 [4] | Activity [5] | Activity [6]
1 | O=C(Nc1cc(F)cc(F)c1)c1ccc(F)cc1 | Non-toxic | Non-toxic | 1.66% | 8.5 µM | 2.82 | 
2 | CSc1ccc(NC(=O)c2cc(F)cc(F)c2)cc1 | Non-toxic | Non-toxic |  | 3.25 µM | 7.39 | 2.8%
3 | O=C(Nc1c(F)cc(F)cc1F)c1ccc(F)cc1 | Non-toxic | Non-toxic | 28.35% | 42 µM | 0.57 | 
4 | COc1cc(NC(=O)c2cc(F)cc(F)c2)cc(OC)c1OC | Non-toxic | Non-toxic | 22.87% | 27.5 µM | 0.87 | 
5 | O=C(Nc1c(F)cc(F)cc1F)c1cc([N+](=O)[O-])cc([N+](=O)[O-])c1 | Non-toxic | Non-toxic | 25.66% | 32.5 µM | 0.74 | 
6 | CN(C)c1ccc(NC(=O)c2cc(F)cc(F)c2)cc1 | Non-toxic | Non-toxic | 23.93% | 30 µM | 0.8 | 
7 | O=C(Nc1ccc(F)cc1F)c1cc(F)cc(F)c1 | Non-toxic | Non-toxic | 51.13% | > 100 µM | >0.24 | 
8 | COc1cc(NC(=O)c2ccc(OC(F)(F)F)cc2)cc(OC)c1 | Non-toxic | Non-toxic | 11.99% | 7.5 µM | 3.2 | 
9 | Oc1ccc(/C=C/c2cc(O)cc(O)c2)cc1 [RESVERATROL] |  |  |  | 24 µM | 1 | 
10 | O=C(Nc1c(F)cc(F)cc1F)c1cc(F)cc(F)c1 | Non-toxic | Non-toxic | 9% | 26 µM | 0.92 | 
11 | O=C(Nc1ccc(F)cc1)c1cc(F)cc(F)c1 | Non-toxic | Non-toxic | 30.55% | 21 µM | 1.14 | 
